For two compounds, inhibition results are on record in ChEMBL document CHEMBL3616436, “Synthesis, cytotoxicity and antimicrobial activity of thiourea derivatives incorporating 3-(trifluoromethyl)phenyl moiety” (Eur J Med Chem, 2015).

Common to all, as to assay type: functional
Assay [1] relates to Staphylococcus epidermidis. Description: Inhibition of biofilm formation in Staphylococcus epidermidis 23/04 at 8 ug/ml after 24 hrs using MTT staining by spectrophotometer analysis. Particulars: 23/04, 24 h.
Assay [2] concerns Staphylococcus epidermidis. Description: Inhibition of biofilm formation in Staphylococcus epidermidis 31/04 at 8 ug/ml after 24 hrs using MTT staining by spectrophotometer analysis. Particulars: 31/04, 24 h. Put shortly: (§1)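 Methicillin-resistant hospital isolates or ATCC strains of S. epidermidis were grown overnight in tryptone soy broth with 0.5% glucose. Inoculum of 10^7 CFU/mL was mixed 1:1 with compound in TSB-glucose and incubated 24 h at 37 °C. Non-adherent cells were washed off with PBS, and wells were stained with MTT (0.5% in PBS) for 2 h at 37 °C. Stain was solubilized in DMSO/glycine buffer and read at A554. Inhibition is relative to drug-free control; quadruplicates.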

Assay [3] relates to Staphylococcus epidermidis. Description: Inhibition of biofilm formation in Staphylococcus epidermidis 62/04 at 8 ug/ml after 24 hrs using MTT staining by spectrophotometer analysis. Particulars: 62/04, 24 h. In short, it runs like this: as §1
Assay [4] deals with Staphylococcus epidermidis. In words: Inhibition of biofilm formation in Staphylococcus epidermidis 63/04 at 8 ug/ml after 24 hrs using MTT staining by spectrophotometer analysis. Particulars: 63/04, 24 h. In short, it runs like this:
as §1

Assay [5] relates to Staphylococcus epidermidis. In words: Inhibition of biofilm formation in Staphylococcus epidermidis 151/04 at 8 ug/ml after 24 hrs using MTT staining by spectrophotometer analysis. Particulars: 151/04, 24 h.
Assay [6] deals with Staphylococcus epidermidis. Description: Inhibition of biofilm formation in Staphylococcus epidermidis ATCC 12228 at 8 ug/ml after 24 hrs using MTT staining by spectrophotometer analysis. Particulars: ATCC 12228, 24 h. Put shortly:
as §1

Assay [7] deals with Staphylococcus epidermidis. Description: Inhibition of biofilm formation in Staphylococcus epidermidis ATCC 35984 at 8 ug/ml after 24 hrs using MTT staining by spectrophotometer analysis. Particulars: ATCC 35984, 24 h. Put shortly: as §1

As to `Fc1ccc(NC(=S)Nc2cccc(C(F)(F)F)c2)cc1Cl`, the inhibition at 8 µg/mL in assay [1], in assay [2], in assay [3], in assay [4], in assay [5] and in assay [6] was 40% each time. The same compound returned an inhibition at 8 µg/mL in assay [7] of 40%.
`FC(F)(F)c1cccc(NC(=S)Nc2cccc(Br)c2)c1`: the inhibition at 8 µg/mL is 70% in assay [1]; 70% in assay [2]; 80% in assay [3]; 70% in assay [4]; 70% in assay [5].
